Measured values published in ChEMBL document CHEMBL1157638, “Fluorescent epigenetic small molecule induces expression of the tumor suppressor ras-association domain family 1A and inhibits human prostate xenograft” (J Med Chem, 2010).
The source made the active and inactive calls. No cut-off for these calls is given here.

Columns and labels:
OVCAR-8 = test: Growth inhibition of human OVCAR8 cells assessed as cell growth at 100 nM relative to untreated control; type: functional; settings: read-out: Activity
PC-3 [1] = test: Growth inhibition of human PC3 cells; type: functional
ACHN = test: Growth inhibition of human ACHN cells assessed as cell growth at 1 uM relative to untreated control; type: functional; settings: read-out: Activity
IGROV-1 [2] = test: Growth inhibition of human IGROV1 cells assessed as cell growth at 10 nM relative to untreated control; type: functional; settings: read-out: Activity
NCI-H23 = test: Growth inhibition of human NCI-H23 cells; type: functional
CAKI-1 [3] = test: Growth inhibition of human Caki1 cells assessed as cell growth at 100 nM relative to untreated control; type: functional; settings: read-out: Activity
Procedure, shortened: (§1)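 Run externally at the National Cancer Institute as a 59-cell-line panel screen, with concentrations up to 100 μM. Growth was scored relative to control, where negative growth or total cell kill was possible. Data are in the Supporting Information.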

SF-295 = test: Growth inhibition of human SF295 cells assessed as cell growth at 10 nM relative to untreated control; type: functional; settings: read-out: Activity
SNB-75 [4] = test: Growth inhibition of human SNB75 cells assessed as cell growth at 1 nM relative to untreated control; type: functional; settings: read-out: Activity
CAKI-1 [5] = test: Growth inhibition of human Caki1 cells assessed as cell growth at 1 uM relative to untreated control; type: functional; settings: read-out: Activity; procedure, shortened: as §1
SW-620 = test: Growth inhibition of human SW620 cells assessed as cell growth at 100 nM relative to untreated control; type: functional; settings: read-out: Activity
SF-268 [6] = test: Growth inhibition of human SF268 cells assessed as cell growth at 10 uM relative to untreated control; type: functional; settings: read-out: Activity
EKVX = test: Growth inhibition of human EKVX cells assessed as cell growth at 1 uM relative to untreated control; type: functional; settings: read-out: Activity; procedure, shortened: as §1
[7] = Growth inhibition of human […] cells assessed as cell growth at 1 uM relative to untreated control; type: functional; settings: read-out: Activity
SK-OV-3 = test: Growth inhibition of human SKOV3 cells; type: functional
SF-539 = test: Growth inhibition of human SF539 cells; type: functional; settings: read-out: LC50 (the source's name)
SK-MEL-28 [8] = test: Growth inhibition of human SK-MEL-28 cells; type: functional
NCI-H226 [9] = test: Growth inhibition of human NCI-H226 cells assessed as cell growth at 100 nM relative to untreated control; type: functional; settings: read-out: Activity
DU-145 = test: Growth inhibition of human DU145 cells; type: functional; procedure, shortened: as §1
HL-60(TB) = test: Growth inhibition of human HL-60(TB) cells assessed as cell growth at 10 uM relative to untreated control; type: functional; settings: read-out: Activity
HCT-15 = test: Growth inhibition of human HCT15 cells; type: functional; procedure, shortened: as §1
COLO 205 = test: Growth inhibition of human COLO205 cells assessed as cell growth at 100 nM relative to untreated control; type: functional; settings: read-out: Activity; procedure, shortened: as §1
K562 = test: Growth inhibition of human K562 cells assessed as cell growth at 100 nM relative to untreated control; type: functional; settings: read-out: Activity
PC-3 [10] = test: Increase in RASSF1A gene expression in human PC3 cells at 5 uM after 3 days hrs by RT-PCR; type: functional, cell-based
Procedure, shortened: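 PC-3 cells incubated 3 days with compound, then RNA extracted with TRIzol. 500 ng total RNA reverse-transcribed with random hexamers. RASSF1A amplified with previously described primers and conditions. Products run on 1.5% agarose and stained with ethidium bromide. Bands quantified by densitometry against untreated cells, with RASSF1A re-expression from the reference alkaloid set to 100%.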

HT-29 = test: Growth inhibition of human HT-29 cells; type: functional
IGROV-1 [11] = test: Growth inhibition of human IGROV1 cells assessed as cell growth at 10 uM relative to untreated control; type: functional; settings: read-out: Activity
SNB-75 [12] = test: Growth inhibition of human SNB75 cells assessed as cell growth at 1 uM relative to untreated control; type: functional; settings: read-out: Activity
SNB-19 = test: Growth inhibition of human SNB19 cells assessed as cell growth at 100 nM relative to untreated control; type: functional; settings: read-out: Activity
SK-MEL-5 = test: Growth inhibition of human SK-MEL-5 cells; type: functional
SK-MEL-28 [13] = test: Growth inhibition of human SK-MEL-28 cells assessed as cell growth at 10 nM relative to untreated control; type: functional; settings: read-out: Activity
UACC-62 = test: Growth inhibition of human UACC62 cells; type: functional
Malme-3M [14] = test: Growth inhibition of human MALME-3M cells assessed as cell growth at 10 nM relative to untreated control; type: functional; settings: read-out: Activity
[15] = target: DNA (cytosine-5)-methyltransferase 3A (Homo sapiens) (UniProt Q9Y6K1); test: Binding affinity to DNMT3a in human PC3 cells cytoplasm at 5 uM after 6 hrs by antibody staining; type: cell-based; settings: PC-3
Sequence of DNA (cytosine-5)-methyltransferase 3A (Homo sapiens) (Q9Y6K1 whole entry, looked up): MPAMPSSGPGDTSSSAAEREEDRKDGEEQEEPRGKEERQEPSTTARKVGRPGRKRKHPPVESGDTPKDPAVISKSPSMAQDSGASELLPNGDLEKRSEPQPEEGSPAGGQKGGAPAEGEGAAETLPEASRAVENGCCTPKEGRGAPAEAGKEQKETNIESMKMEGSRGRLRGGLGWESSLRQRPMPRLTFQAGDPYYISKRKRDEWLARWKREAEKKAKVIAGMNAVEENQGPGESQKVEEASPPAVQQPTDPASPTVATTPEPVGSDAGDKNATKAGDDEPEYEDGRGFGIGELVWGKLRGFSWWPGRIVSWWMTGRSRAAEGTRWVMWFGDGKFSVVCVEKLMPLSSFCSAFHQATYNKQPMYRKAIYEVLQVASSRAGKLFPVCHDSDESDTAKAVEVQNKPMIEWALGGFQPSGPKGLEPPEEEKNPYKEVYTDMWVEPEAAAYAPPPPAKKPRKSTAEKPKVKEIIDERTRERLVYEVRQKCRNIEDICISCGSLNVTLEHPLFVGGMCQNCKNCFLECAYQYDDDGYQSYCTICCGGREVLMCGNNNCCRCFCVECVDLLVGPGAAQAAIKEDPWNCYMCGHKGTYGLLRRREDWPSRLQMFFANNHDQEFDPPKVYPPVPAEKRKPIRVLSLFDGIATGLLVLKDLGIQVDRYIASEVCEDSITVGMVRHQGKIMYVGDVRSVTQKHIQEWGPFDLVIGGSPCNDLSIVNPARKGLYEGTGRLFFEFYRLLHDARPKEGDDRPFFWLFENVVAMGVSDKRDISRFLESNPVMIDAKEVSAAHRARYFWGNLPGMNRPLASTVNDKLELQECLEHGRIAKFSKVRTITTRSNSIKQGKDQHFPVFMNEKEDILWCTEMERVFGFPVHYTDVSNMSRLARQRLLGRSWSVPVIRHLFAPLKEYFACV
Procedure, shortened: (§2)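 PC-3 cells were plated overnight on fibronectin/[…]-coated slides and treated with 5 μM compound or DMSO for 1-6 h. Cells were PBS-washed, fixed in 4% formaldehyde, and stained with propidium iodide (nuclei) and anti-DNMT3a or anti-DNMT3b antibody. The compound was excited at 725 nm by multiphoton laser and imaged through a 500-550 nm filter by confocal microscopy.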

UO-31 = test: Growth inhibition of human UO31 cells; type: functional
CCRF-CEM = test: Growth inhibition of human CCRF-CEM cells assessed as cell growth at 100 nM relative to untreated control; type: functional; settings: read-out: Activity
[16] = target: DNA (cytosine-5)-methyltransferase 3B (Homo sapiens) (UniProt Q9UBC3); test: Binding affinity to DNMT3b in human PC3 cells cytoplasm at 5 uM after 1 hr by antibody staining; type: cell-based; settings: PC-3; procedure, shortened: as §2
SN12C = test: Growth inhibition of human SN12C cells assessed as cell growth at 10 nM relative to untreated control; type: functional; settings: read-out: Activity
HOP-62 = test: Growth inhibition of human HOP62 cells assessed as cell growth at 10 nM relative to untreated control; type: functional; settings: read-out: Activity; procedure, shortened: as §1
NCI-H226 [17] = test: Growth inhibition of human NCI-H226 cells assessed as cell growth at 1 uM relative to untreated control; type: functional; settings: read-out: Activity
MCF7 = test: Growth inhibition of human MCF7 cells assessed as cell growth at 10 uM relative to untreated control; type: functional; settings: read-out: Activity
SK-MEL-28 [18] = test: Growth inhibition of human SK-MEL-28 cells assessed as cell growth at 1 uM relative to untreated control; type: functional; settings: read-out: Activity
SF-268 [19] = test: Growth inhibition of human SF268 cells; type: functional
Malme-3M [20] = test: Growth inhibition of human MALME-3M cells assessed as cell growth at 10 uM relative to untreated control; type: functional; settings: read-out: Activity
[21] = read-out: LC50 (the source's name)

Q: Which results are given for `COc1ccc2c(c1)[nH]c1c(C)c(OS(=O)(=O)c3cccc4c(N(C)C)cccc34)ccc12`?
A: growth at 0.1 µM (OVCAR-8): 101%; GI50 (PC-3 [1]): 39.3 µM; TGI (PC-3 [1]): > 100 µM; CC50 (PC-3 [1]; [21]): > 100 µM; growth at 1 µM (ACHN): 43%; growth at 0.01 µM (IGROV-1 [2]): 110%; GI50 (NCI-H23): 4.08 µM; TGI (NCI-H23): > 100 µM; CC50 (NCI-H23; [21]): > 100 µM; growth at 0.1 µM (CAKI-1 [3]): 81%; growth at 0.01 µM (SF-295): 93%; growth at 0.001 µM (SNB-75 [4]): 107%; growth at 1 µM (CAKI-1 [5]): 69%; growth at 0.1 µM (SW-620): 95%; growth at 10 µM (SF-268 [6]): 27%; growth at 1 µM (EKVX): 35%; growth at 1 µM [7]: 1%; GI50 (SK-OV-3): 5.47 µM; TGI (SK-OV-3): > 100 µM; CC50 (SK-OV-3; [21]): > 100 µM; CC50 (SF-539): > 100 µM; GI50 (SK-MEL-28 [8]): 50.3 µM; TGI (SK-MEL-28 [8]): > 100 µM; CC50 (SK-MEL-28 [8]; [21]): > 100 µM; growth at 0.1 µM (NCI-H226 [9]): 85%; GI50 (DU-145): 3.54 µM; TGI (DU-145): > 100 µM; CC50 (DU-145; [21]): > 100 µM; growth at 10 µM (HL-60(TB)): -18%; GI50 (HCT-15): 4.35 µM; TGI (HCT-15): > 100 µM; CC50 (HCT-15; [21]): > 100 µM; growth at 0.1 µM (COLO 205): 95%; growth at 0.1 µM (K562): 91%; Activity (PC-3 [10]): Active; GI50 (HT-29): 3.71 µM; TGI (HT-29): > 100 µM; CC50 (HT-29; [21]): > 100 µM; growth at 10 µM (IGROV-1 [11]): 39%; growth at 1 µM (SNB-75 [12]): 24%; growth at 0.1 µM (SNB-19): 88%; GI50 (SK-MEL-5): 2.73 µM; TGI (SK-MEL-5): 9.34 µM; CC50 (SK-MEL-5; [21]): > 100 µM; growth at 0.01 µM (SK-MEL-28 [13]): 87%; GI50 (UACC-62): 3.39 µM; TGI (UACC-62): > 100 µM; CC50 (UACC-62; [21]): > 100 µM; growth at 0.01 µM (Malme-3M [14]): 89%; Activity [15]: inactive; GI50 (UO-31): 13.6 µM; TGI (UO-31): > 100 µM; CC50 (UO-31; [21]): > 100 µM; growth at 0.1 µM (CCRF-CEM): 91%; Activity [16]: Active; growth at 0.01 µM (SN12C): 92%; growth at 0.01 µM (HOP-62): 111%; growth at 1 µM (NCI-H226 [17]): 51%; growth at 10 µM (MCF7): 8%; growth at 1 µM (SK-MEL-28 [18]): 39%; GI50 (SF-268 [19]): 75.1 µM; TGI (SF-268 [19]): > 100 µM; CC50 (SF-268 [19]; [21]): > 100 µM; growth at 10 µM (Malme-3M [20]): 12%
